Test results from ChEMBL document CHEMBL4616638, “Inhibition of HIV-1 RT activity by a new series of 3-(1,3,4-thiadiazol-2-yl)thiazolidin-4-one derivatives” (Bioorg Med Chem, 2020).
pEC50, pIC50: −log10 of the molar value.

Assays:
[1] = Selectivity index, ratio of CC50 for human MT4 cells to EC50 for antiviral activity againstHIV1 infected in human MT4 cells; assay type: toxicity, cell-based; details: read-out: Ratio CC50/EC50
Procedure, shortened: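 Ratio CC50/EC50, both from the same 5-day MTT run in MT-4 cells, mock-infected versus HIV-infected (100–300 CCID50) wells.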

[2] = molecular target: Human immunodeficiency virus type 1 reverse transcriptase (Human immunodeficiency virus 1, UniProt Q72547); test: Inhibition of wild type recombinant HIV1 reverse transcriptase p66/p51 using poly(rA)/oligo(dT)16 as template/primer measured after 40 mins by picogreen dye-based spectrofluorometric method
[3] = system: Human immunodeficiency virus 1; test: Antiviral activity against HIV1 infected in human MT4 cells assessed as reduction in virus-induced cytopathic effect after 5 days by MTT assay; assay type: functional, organism-based; details: Human immunodeficiency virus 1, MT4, 120 h
Procedure, shortened: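 HIV stock at 100–300 CCID50 added to MT-4 cells (6 × 10^5 cells/ml after centrifugation of exponentially growing cells), compounds as serial 5-fold dilutions in triplicate wells. After 5 days, viability read by MTT reduction at 540 and 690 nm, median of three wells. EC50 taken as concentration reducing virus-induced cytopathic effect by 50%.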

[4] = Cytotoxicity against human MT4 cells assessed as reduction in cell viability after 5 days by MTT assay; assay type: cell-based
Procedure, shortened: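 Mock-infected MT-4 cells (6 × 10^5 cells/ml) run alongside infected wells, receiving serial 5-fold compound dilutions in triplicate. After 5 days, MTT formazan read at 540 and 690 nm, median of three wells. CC50 is the concentration lowering OD540 of mock-infected control by 50%.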

Compound	pIC50 [2]	selectivity ratio [1]	pEC50 [3]	CC50 at 120 h [4] [µM]
O=C1CSC(c2ccccc2)N1c1nnc(S)s1 (stereo unspecified)	< 4.00	13	4.49	> 423
O=C1CSC(c2ccc(Cl)cc2)N1c1n[nH]c(=S)s1 (stereo unspecified)	< 3.44	< 1	< 3.71	195
O=C1CSC(c2ccccc2Cl)N1c1nnc(S)s1 (stereo unspecified)	< 4.00	< 1	< 3.70	200
O=C1CSC(c2cccc(Cl)c2)N1c1nnc(S)s1 (stereo unspecified)	< 4.00	< 1	< 3.62	238
Cc1ccnc2c1NC(=O)c1cccnc1N2C1CC1 [NEVIRAPINE]				> 15
NS(=O)(=O)c1ccc(NC(=O)CSc2nnc(N3C(=O)CSC3c3ccc(Cl)cc3)s2)cc1 (stereo unspecified)	4.14		≤ 3.65	≥ 222

More lines, in order of rising pIC50 [2], values ahead:

pIC50 [2]	Compound	selectivity ratio [1]	pEC50 [3]	CC50 at 120 h [4] [µM]
4.39	CS(=O)(=O)c1ccc(NC(=O)CSc2nnc(N3C(=O)CSC3c3ccccc3)s2)cc1 (stereo unspecified)	< 1	< 3.88	130
4.40	CS(=O)(=O)c1ccc(NC(=O)CSc2nnc(N3C(=O)CSC3c3ccc(Cl)cc3)s2)cc1 (stereo unspecified)	< 1	< 3.94	116
4.51	NS(=O)(=O)c1ccc(NC(=O)CSc2nnc(N3C(=O)CSC3c3ccccc3)s2)cc1 (stereo unspecified)	< 1	< 4.00	99.2
4.66	NS(=O)(=O)c1ccc(NC(=O)CSc2nnc(N3C(=O)CSC3c3ccccc3Cl)s2)cc1 (stereo unspecified)		< 4.73	≥ 18.8
4.72	NS(=O)(=O)c1ccc(NC(=O)CSc2nnc(N3C(=O)CSC3c3cccc(Cl)c3)s2)cc1 (stereo unspecified)	< 1	< 3.93	118
4.80	CS(=O)(=O)c1ccc(NC(=O)CSc2nnc(N3C(=O)CSC3c3cccc(Cl)c3)s2)cc1 (stereo unspecified)	< 1	< 3.95	113
4.93	CS(=O)(=O)c1ccc(NC(=O)CSc2nnc(N3C(=O)CSC3c3ccccc3Cl)s2)cc1 (stereo unspecified)		≤ 3.76	≥ 173
